Measured values taken from article PMC9906001 (Pulmonary Circulation, 2023).
Values joined by “and” are separate entries in the source; they are usually repeats but may differ in a detail not shown here. Equal entries are not always repeated. Where two headings read alike, the source gives them in different places.

Experiments:
[1] = tested on: Japanese patients with pulmonary arterial hypertension; conditions: baseline to week 16, study of selexipag in Japan; cited from earlier work
[2] = tested on: Japanese patients with pulmonary arterial hypertension; assay: WHO functional class; assay type: in vivo, human
In short: (§1)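 Multicentre, non-randomised, single-arm study: 12-week main period plus 40-week extension. Nebulised test compound given as 0.6 mg/mL at 6 µg/breath, starting 3 breaths (18 µg)/session four times daily. Patients 18–75 y with PAH; stable background ERA/PDE5 inhibitor/sGC stimulator allowed; no other prostacyclin-pathway drugs. Secondary endpoints reported as change from baseline.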

[3] = tested on: Japanese patients with pulmonary arterial hypertension; assay: Quality of life, Minnesota Living with Heart Failure questionnaire; assay type: in vivo, human
In short: as §1

[4] = Plasma pharmacokinetics in Japanese PAH patients; assay type: in vivo, human
[5] = tested on: Japanese patients with pulmonary arterial hypertension; assay: Time to clinical worsening; assay type: in vivo, human
In short: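 Clinical worsening was defined as death, transplantation, hospitalisation for worsening PAH, or start of additional PAH-specific therapy. Followed during the 12-week main and 40-week long-term periods of open-label nebulised test compound (6 µg/breath, starting 3 breaths/session four times daily), in addition to background ERA and/or PDE5 inhibitor/sGC stimulator.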

[6] = tested on: Japanese patients with pulmonary arterial hypertension; assay: Hemodynamic measurements by right heart catheterization; assay type: in vivo, human
In short: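 RHC at baseline and Week 12, pre-inhalation and 15 and 30 min after inhaling test compound (6 µg/breath, starting 3 breaths four times daily). CO by thermodilution or indirect Fick per site, with the same method per patient. PVR = (mPAP−PAWP)/CO; PVRI = (mPAP−PAWP)/cardiac index (CO/BSA). Lower of 15/30-min PVRI taken as Week-12 "best". Significance: 95% CI of mean change excluding 0.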

[7] = 54 μg inhaled, non-Japanese PAH patients; cited from earlier work
[8] = Plasma pharmacokinetics in Japanese healthy adults, single inhalation; assay type: in vivo, human; conditions: 18 and 36 μg inhaled
[9] = tested on: Japanese patients with pulmonary arterial hypertension; assay: Safety: adverse events and safety parameters over 52 weeks; assay type: in vivo, human
In short: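 Over the 52 weeks of nebulised test compound (6 µg/breath, starting 3 breaths four times daily), AEs were coded by MedDRA v24.0 preferred term. Monitoring covered clinical laboratory tests, blood pressure, pulse, SpO2, ECG, chest X-ray, pulmonary function, arterial blood gas and body weight. Safety set: patients who received at least one dose.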

[10] = tested on: Japanese patients with pulmonary arterial hypertension; assay: NT-proBNP levels; assay type: in vivo, human
In short: as §1

[11] = tested on: Japanese patients with pulmonary arterial hypertension; assay: 6-minute walking distance and Borg Dyspnea Score; assay type: in vivo, human
In short: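 Single-arm, open-label study: test compound nebulised at 6 µg/breath from a 0.6 mg/mL solution, started at 3 breaths (18 µg)/session four times daily. Peak 6MWD taken 10–60 min after inhalation, trough 6MWD at least 4 h post-inhalation. Borg score was a secondary endpoint. Change from baseline; significance taken as a two-sided 95% CI excluding 0.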

[12] = human, plasma, inhaled or intranasal, 54 ug
[13] = Week 12, 15 min post-inhalation, n = 17
[14] = Week 12, 30 min post-inhalation, n = 17
[15] = Week 12, post-inhalation best, n = 17
[16] = Week 12, pre-inhalation (trough treprostinil level), n = 17
[17] = Week 12, pre-inhalation, n = 17
[18] = over 52 weeks, n = 17, listed as treprostinil

SMILES: CC(C)N(CCCCOCC(=O)NS(C)(=O)=O)c1cnc(-c2ccccc2)c(-c2ccccc2)n1 [selexipag]
- Change from baseline in mPAP [1]: −3.1 mmHg

SMILES: CCCCC[C@H](O)CC[C@@H]1[C@H]2Cc3cccc(OCC(=O)O)c3C[C@H]2C[C@H]1O [inhaled treprostinil, Treprostinil]
- WHO functional class improved ([2]; Week 12): four
- WHO functional class I ([2]; Week 12 (n = 17)): 1 (5.9) n (%)
- WHO functional class II ([2]; Week 12 (n = 17)): 13 (76.5) n (%)
- WHO functional class III ([2]; Week 12 (n = 17)): 3 (17.6) n (%)
- WHO functional class I ([2]; Week 52 (n = 16)): 2 (12.5) n (%)
- WHO functional class II ([2]; Week 52 (n = 16)): 12 (75.0) n (%)
- WHO functional class III ([2]; Week 52 (n = 16)): 2 (12.5) n (%)
- WHO functional class shift II -> I ([2]; baseline to Week 12 (n = 17)): 1 (5.9) n (%)
- WHO functional class shift II -> II ([2]; baseline to Week 12 (n = 17)): 10 (58.8) n (%)
- WHO functional class shift III -> II ([2]; baseline to Week 12 (n = 17)): 3 (17.6) n (%)
- WHO functional class shift III -> III ([2]; baseline to Week 12 (n = 17)): 3 (17.6) n (%)
- WHO functional class shift II -> I ([2]; baseline to Week 52 (n = 16)): 2 (12.5) n (%)
- WHO functional class shift II -> II ([2]; baseline to Week 52 (n = 16)): 9 (56.3) n (%)
- WHO functional class shift III -> II ([2]; baseline to Week 52 (n = 16)): 3 (18.8) n (%)
- WHO functional class shift III -> III ([2]; baseline to Week 52 (n = 16)): 2 (12.5) n (%)
- Deterioration of WHO functional class ([2]; throughout the 52 weeks): no patient
- Mean change from baseline in MLWHF global score ([3]; Week 12): −6.6 ± 12.1
- Mean change from baseline in MLWHF global score ([3]; Week 52): −5.8 ± 13.4
- MRT [4, 12]: 55.8 ± 10.2 min
- Vd/F [4, 12]: 76.7 ± 52.2 L
- k el [4, 12]: 0.000272 s⁻¹
- Time detectable in the plasma after inhalation ([4]; nine breaths (54 μg) four times daily): approximately 4 h
- Add-on therapy with a PDE5 inhibitor/sGC stimulator ([5]; long-term treatment period, patients who had been receiving an ERA): two patients
- Needed additional PAH-specific therapy ([5]; main treatment period (12 weeks)): no patient
- Death, transplantation, or hospitalization due to worsening PAH ([5]; throughout the 52 weeks): no patient
- Best change from baseline in PVRI at Week 12 ([6]; 13 patients receiving a combination of an ERA and a PDE5 inhibitor/sGC stimulator): −36.7 ± 25.0%
- CO [6, 13]: 4.9 ± 1.6 L/min
- Cardiac index [6, 13]: 3.0 ± 0.9 L/min/m^2
- PAWP [6, 13]: 9.4 ± 4.2 mmHg
- PVR [6, 13]: 4.5 ± 1.8 Wood units
- PVRI [6, 13]: 7.4 ± 2.8 Wood units·m^2
- SVR [6, 13]: 17.8 ± 6.5 Wood units
- SVRI [6, 13]: 28.8 ± 9.5 Wood units·m^2
- SvO2 [6, 13]: 71.3 ± 5.6%
- mPAP [6, 13]: 30.5 ± 10.1 mmHg
- mRAP [6, 13]: 4.5 ± 3.1 mmHg
- CO [6, 14]: 5.0 ± 1.5 L/min
- Cardiac index [6, 14]: 3.0 ± 0.9 L/min/m^2
- PAWP [6, 14]: 8.9 ± 3.9 mmHg
- PVR [6, 14]: 4.4 ± 2.0 Wood units
- PVRI [6, 14]: 7.3 ± 3.1 Wood units·m^2
- SVR [6, 14]: 17.7 ± 6.2 Wood units
- SVRI [6, 14]: 28.7 ± 9.2 Wood units·m^2
- SvO2 [6, 14]: 70.0 ± 5.8%
- mPAP [6, 14]: 30.1 ± 10.3 mmHg
- mRAP [6, 14]: 4.8 ± 3.3 mmHg
- CO [6, 15]: 5.1 ± 1.7 L/min
- Cardiac index [6, 15]: 3.1 ± 0.9 L/min/m^2
- PAWP [6, 15]: 8.5 ± 4.0 mmHg
- PVR [6, 15]: 4.2 ± 1.9 Wood units
- PVRI [6, 15]: 6.9 ± 2.9 Wood units·m^2
- SVR [6, 15]: 17.5 ± 6.4 Wood units
- SVRI [6, 15]: 28.4 ± 9.4 Wood units·m^2
- SvO2 [6, 15]: 71.5 ± 5.5%
- mPAP [6, 15]: 29.8 ± 9.9 mmHg
- mRAP [6, 15]: 4.4 ± 3.0 mmHg
- Change from baseline in PVR [6, 16]: −19.6 ± 26.8%
- Change from baseline in PVRI [6, 16]: −19.2 ± 26.8%
- Change from baseline in mPAP [6, 16]: −4.0 ± 6.1 mmHg
- CO [6, 17]: 4.6 ± 1.3 L/min
- Cardiac index [6, 17]: 2.8 ± 0.8 L/min/m^2
- PAWP [6, 17]: 8.8 ± 4.1 mmHg
- PVR [6, 17]: 5.7 ± 2.2 Wood units
- PVRI [6, 17]: 9.3 ± 3.1 Wood units·m^2
- SVR [6, 17]: 19.5 ± 6.2 Wood units
- SVRI [6, 17]: 31.7 ± 8.7 Wood units·m^2
- SvO2 [6, 17]: 71.2 ± 5.3%
- mPAP [6, 17]: 34.1 ± 9.8 mmHg
- mRAP [6, 17]: 5.0 ± 3.5 mmHg
- Best change from baseline in PVRI at Week 12 ([6]; one patient who was treatment-naïve): −54.7%
- % Change from baseline to Week 12 in CO ([6]; post-inhalation best, n = 17): 18.3 ± 20.0 (8.0 to 28.6) %
- % Change from baseline to Week 12 in PAWP ([6]; post-inhalation best, n = 17): 24.2 ± 60.9 (−7.1 to 55.5) %
- % Change from baseline to Week 12 in PVR ([6]; post-inhalation best, n = 17): −39.7 ± 25.6 (−52.9 to −26.5) %
- % Change from baseline to Week 12 in PVRI (primary endpoint) ([6]; post-inhalation best, n = 17): −39.4 ± 25.5 (−52.6 to −26.3) %
- % Change from baseline to Week 12 in SVR ([6]; post-inhalation best, n = 17): −15.3 ± 24.0 (−27.7 to −3.0) %
- % Change from baseline to Week 12 in SVRI ([6]; post-inhalation best, n = 17): −14.8 ± 24.4 (−27.4 to −2.3) %
- % Change from baseline to Week 12 in SvO2 ([6]; post-inhalation best, n = 17): 2.7 ± 5.8 (−0.3 to 5.7) %
- % Change from baseline to Week 12 in cardiac index ([6]; post-inhalation best, n = 17): 17.8 ± 20.3 (7.3 to 28.2) %
- % Change from baseline to Week 12 in mPAP ([6]; post-inhalation best, n = 17): −21.7 ± 19.7 (−31.9 to −11.6) %
- % Change from baseline to Week 12 in mRAP ([6]; post-inhalation best, n = 17): −0.3 ± 57.0 (−31.9 to 31.2) %
- Change from baseline to Week 12 in PVR ([6]; post-inhalation best, n = 17): −2.9 ± 2.0 (−4.0 to −1.9) Wood units
- Change from baseline to Week 12 in PVRI ([6]; post-inhalation best, n = 17): −4.7 ± 3.0 (−6.2 to −3.1) Wood units·m^2
- Change from baseline to Week 12 in SVR ([6]; post-inhalation best, n = 17): −3.3 ± 4.4 (−5.6 to −1.1) Wood units
- Change from baseline to Week 12 in SVRI ([6]; post-inhalation best, n = 17): −5.3 ± 7.3 (−9.1 to −1.5) Wood units·m^2
- Change from baseline to Week 12 in mPAP ([6]; post-inhalation best, n = 17): −8.3 ± 6.8 (−11.8 to −4.8) mmHg
- Best change from baseline in PVRI at Week 12 ([6]; three patients receiving an ERA): −46.0 ± 35.1%
- Geometric mean C max [7]: 1.02 ng/mL
- Mean C max, Japanese vs non-Japanese healthy adults [8]: 1.2 fold
- AE related to treprostinil: cough ([9]; 52-week period): 47.1%
- AE related to treprostinil: headache ([9]; 52-week period): 58.8%
- AE related to treprostinil: hot flush ([9]; 52-week period): 23.5%
- AE related to treprostinil: throat irritation ([9]; 52-week period): 29.4%
- Intensity of AEs ([9]; all AEs, 52-week period): mild‐moderate intensity
- Tolerability ([9]; four times daily in Japanese patients with PAH): well tolerated
- AE related to treprostinil: Blood pressure decreased ([9]; over 52 weeks, n = 17): 2 (11.8) n (%)
- AE related to treprostinil: Diarrhoea ([9]; over 52 weeks, n = 17): 2 (11.8) n (%)
- AE related to treprostinil: Dizziness ([9]; over 52 weeks, n = 17): 2 (11.8) n (%)
- AE related to treprostinil: Head discomfort ([9]; over 52 weeks, n = 17): 3 (17.6) n (%)
- AE related to treprostinil: Hot flush ([9]; over 52 weeks, n = 17): 4 (23.5) n (%)
- AE related to treprostinil: Nausea ([9]; over 52 weeks, n = 17): 3 (17.6) n (%)
- AE related to treprostinil: Oropharyngeal discomfort ([9]; over 52 weeks, n = 17): 3 (17.6) n (%)
- AE related to treprostinil: Oropharyngeal pain ([9]; over 52 weeks, n = 17): 2 (11.8) n (%)
- AE related to treprostinil: Pyrexia ([9]; over 52 weeks, n = 17): 2 (11.8) n (%)
- AE related to treprostinil: cough ([9]; over 52 weeks, n = 17): 8 (47.1) n (%)
- AE related to treprostinil: headache ([9]; over 52 weeks, n = 17): 10 (58.8) n (%)
- AE related to treprostinil: throat irritation ([9]; over 52 weeks, n = 17): 5 (29.4) n (%)
- Deaths ([9]; over 52 weeks, n = 17): no deaths
- Deaths [9, 18]: 0 n (%)
- Total patients with at least one AE [9, 18]: 17 n (%) and 17 (100.0) n (%)
- Total patients with at least one AE related to treprostinil [9, 18]: 17 n (%) and 17 (100.0) n (%)
- Mean change from baseline in NT-proBNP level ([10]; Week 6): -34.6 ± 100.0 pg/mL
- Mean change from baseline in NT-proBNP level ([10]; Week 12): -35.5 ± 165.5 pg/mL
- Mean change from baseline in NT-proBNP level ([10]; Week 52): -77.1 ± 194.1 pg/mL
- Mean change from baseline in trough 6MWD ([11]; Week 12): +17.8 ± 35.5 m
- Change from baseline in Borg Dyspnea Score ([11]; Weeks 6, 12, and 52): No significant changes
